ChEMBL document CHEMBL1152328, “Alstiphyllanines A-D, indole alkaloids from Alstonia macrophylla” (J Nat Prod, 2009)
In brackets after ≈: the same amount, converted by molar mass.

Tests used:
HeLa = assay: Cytotoxicity against human HeLa cells; assay type: cell-based
Plasmodium falciparum = assay: Antiplasmodial activity against Plasmodium falciparum 3D7 infected human erythrocytes by Giemsa staining; assay type: functional, organism-based
In short: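 Human malaria parasites were kept in culture, and the test samples were made up as DMSO stock solutions before assay.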

Aorta = assay: Vasodilation activity in Wistar rat endothelium-intact thoracic aortic ring assessed as inhibition of phenylepinephrine-induced contraction at 30 uM; assay type: functional; parameters: scale not given: the % may be the effect or the level left

| IC50 (Plasmodium falciparum) [µg/mL] | SMILES | IC50 (HeLa) [µg/mL] | Activity (Aorta) [%] |
| --- | --- | --- | --- |
| 0.34 | C/C=C1/C[N+]2(C)[C@@H]3C[C@@]45c6cc(OC)ccc6N(C)[C@]4(O3)[C@@H]2C[C@@H]1[C@@]5(COC(=O)c1ccc(OC)c(OC)c1)C(=O)OC (some centres not stated) [ALSTIPHYLLANINE B] | > 25 | 35 |
| 2.75 (≈ 4.53 µM) | C/C=C1/CN2[C@@H]3C[C@@]45c6cc(OC)ccc6N(C)[C@]4(O3)[C@@H]2C[C@@H]1[C@@]5(COC(=O)c1cc(OC)c(OC)c(OC)c1)C(=O)OC [ALSTIPHYLLANINE D] | > 25 | 42 |
| 6.2 | C/C=C1/C[N+]2(C)[C@@H]3C[C@@]45c6cc(OC)ccc6N(C)[C@]4(O3)[C@@H]2C[C@@H]1[C@@]5(COC(=O)c1cc(OC)c(OC)c(OC)c1)C(=O)OC (some centres not stated) [ALSTIPHYLLANINE C] | > 25 | 40 |

| SMILES | IC50 (Plasmodium falciparum) [µg/mL] | IC50 (HeLa) [µg/mL] | Activity (Aorta) [%] |
| --- | --- | --- | --- |
| C/C=C1\C[N+]2([O-])[C@H]3C[C@@H]1[C@]1(C(=O)OC)[C@@H](OC(C)=O)[C@]4(C[C@@H]12)c1ccccc1N(C)[C@H]34 [ALSTIPHYLLANINE A] | 6.85 (≈ 16.1 µM) | > 25 | 70 |
